Test system: MS2 coat protein
Assay: apparent Kd, MS2 coat protein; higher = weaker binding; RNA-MaP array; tryptophan 2.4 mM where present
Summary of the method: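 Green signal was scaled to red-channel RNA signal and control-cluster median Fmax, and the apparent Kd was taken as the median of filtered per-cluster binding-curve fits. The binding series used SNAP-549-labelled MS2 coat protein from 0.7 or 1.5 nM, doubling to 3 µM, on designs transcribed by stalled E. coli RNA polymerase on Illumina sequencing-chip clusters. Each series ran without and then with constant ligand in 100 mM Tris-HCl pH 7.5, 80 mM KCl, 4 mM MgCl2, BSA, DTT, yeast tRNA and Tween-20.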

[1] = designed as: OFF switch for tryptophan, no ligand
[2] = ligand present: tryptophan, designed as: OFF switch for tryptophan
[3] = designed as: ON switch for tryptophan, no ligand
[4] = ligand present: tryptophan, designed as: ON switch for tryptophan

Row | Sequence | apparent Kd [1] | apparent Kd [2] | apparent Kd [3] | apparent Kd [4]
1 | AAAAUAAUGGCGGCCGCCACUAACUCAUAUACAUCAUGUACAUGAGGAUCACCCAUGUAGGUGUAUAGGACCGGGCCAUAAUUAA | 18.6 nM | 25.6 nM | – | –
2 | AAACAUGAGGAUCACCCAUGUUCUCCUGUCCGAGGACCGGUACGGCCGCCACUCGGUUCUCGGGAGGAUGGUCAAAGACUAUCCA | – | – | 13.7 nM | 13.6 nM
3 | AAUAACAUGAGGAUCACCCAUGUAAGUAAACGAGGACCGGUACGGCCGCCACUCGAAUAAAUAAAGUACCGGUAAGAUCCAGGGA | – | – | 14.8 nM | 16.8 nM
4 | AAUAGUCCUCGACAUGAGGAUCACCCAUGUCGAGGACCGGUACGGCCGCCACUCGACAUGAGGAUCACCCAUGUUGAGUGAUAAA | 8.34 nM | 7.72 nM | – | –
5 | AAUGCCGGAUCGGCCGCCACUGGUUGGCUCUGUGUACAUGAGGAUCACCCAUGUCCAUCCCAAACCAGGACCGGGAUCUUUGUGU | – | – | 13.1 nM | 8.83 nM
6 | AAUGUAUGGCACAUGAGGAUCACCCAUGUGCGAGGACCGGUACGGCCGCCACUCGGUCAAGGGAUCUUACCUCUAUACAUUAAUG | 10.4 nM | 18.8 nM | – | –
7 | AAUGUAUGGCACAUGAGGAUCACCCAUGUGCGAGGACCGGUACGGCCGCCACUCGGUCCUGGGAUCUUACAACUAUACAUUAAUG | 13.2 nM | 27 nM | – | –
8 | ACAUGAGGAUCACCCAUGUACAUCACCCGACGAGGACCGGUACGGCCGCCACUCGGGUAUAUAUUUACAUCGGGUGAUUUUACGU | – | – | 16.7 nM | 18 nM
9 | ACAUGAGGAUCACCCAUGUACGGUAUCAAUCGAGGACCGGUACGGCCGCCACUCGGAAAUAGAAGCGAUUAUUAGUGUUCUUUGU | – | – | 16.2 nM | 15.1 nM
10 | ACAUGAGGAUCACCCAUGUCAUGAGGUUCACGAGGACCGGUACGGCCGCCACUCGGGCUUCGGAUCACGGAUGUACAUGAUGAUC | – | – | 84 nM | 51.6 nM
11 | ACAUGAGGAUCACCCAUGUGUGUAAAUCCUCGAGGACCGGUACGGCCGCCACUCGAACGAGUGUAAGAUGAAUGUUACAUUCAUC | – | – | 105 nM | 38.3 nM
12 | ACAUGAGGAUCACCCAUGUGUGUAAGUCCUCGAGGACCGGUACGGCCGCCACUCGAUUGAGUGUAAGUUGAAUGUAACAUUCAAC | – | – | 16.7 nM | 13.8 nM
13 | ACGUCGCAUAGGAAAACUAUGUGACGAAAUCGAGGACCGGUACGGCCGCCACUCGUCCUCAACAUGAGGAUCACCCAUGUAAUAA | 18.7 nM | 36.6 nM | – | –
14 | ACUCGACCAUCAGCCAUUUGUGAAUCACGGCGAGGACCGGUACGGCCGCCACUCGACAUGAGGAUCACCCAUGUAAGACCGGUGU | 25.8 nM | 50.3 nM | – | –
15 | AGAUUCGACACGGCCGCCACUUGUGGUGGAUUAUCCUAUGUAAGACAUGAGGAUCACCCAUGUACAAGGACCGGGUGUUGAGUCU | 308 nM | 93.1 nM | – | –
16 | AGCAACAAGUCGGCCGCCACUCUUUUAACAUGAGGAUCACCCAUGUUUAUAUCAUGGUUUUAAUAGAGGACCGGGACAGUUGCAU | 35.1 nM | 41.8 nM | – | –
17 | AGCAUCUAGUCGGCCGCCACUCUUAUUACAUGAGGAUCACCCAUGUUUAAUUCAUGGUUAUAUUUGAGGACCGGGACAUUUGCAU | 61.7 nM | 55.8 nM | – | –
18 | AGGUGACAUGAGGAUCACCCAUGUGGCUUACGAGGACCGGUACGGCCGCCACUCGGUGUGACCUCCGCAUUCACAUAAUAAUCUU | – | – | 53.9 nM | 45.3 nM
19 | AGUGUCGGAGCGGCCGCCACUAGCACAUCUGGUCGCCAUGGCAACAUGAGGAUCACCCAUGUUGCUAGGACCGGGCUCAAUAUUU | 9.38 nM | 10.7 nM | – | –
20 | AUAUAUACAUGAGGAUCACCCAUGUUAUUUCGAGGACCGGUACGGCCGCCACUCGAUAGAGUAGAAGUAACAUUUGUUAGAUGAU | – | – | 21.6 nM | 13.2 nM
21 | AUCAUAAUAGACUCGUUAGAUUAUAUGGAACGAGGACCGGUACGGCCGCCACUCGUGAUGUACAUGAGGAUCACCCAUGUUAGCU | – | – | 14.7 nM | 15.2 nM
22 | AUUACAUGAGCAUCAGCACAUGAGGAUCACCGAGGACCGGUACGGCCGCCACUCGACACAUGAGGAUCACCCAUGUGUUGUUGUU | 286 nM | 244 nM | – | –
23 | AUUCAUGAAAACAUGACAUGAGGAUCACUCCGAGGACCGGUACGGCCGCCACUCGCGAGGAGGCACAUGAGGAUCACCCAUGUUA | – | – | 114 nM | 82.8 nM
24 | AUUUAUUAGACGGCCGCCACUUGAAAGCGACCUCAUAAAUGGGAACAUGAGGAUCACCCAUGUAAGAGGACCGGGUCUAGUAGAU | – | – | 104 nM | 300 nM
25 | CAAUAUAUAGCGGCCGCCACUUACUCAUGAGGUAACAACAUGAGGAUCACCCAUGUUUGAGGAUCAAGGACCGGGCUAUAUAUUG | – | – | 27.1 nM | 19.9 nM
26 | CAAUGCAGGUCGGCCGCCACUACACACAUGAGGAUCACCCAUGUAGUUACUGGGUGAAGUGGCAGUAGGACCGGGACCUGCAUAA | – | – | 373 nM | 265 nM
27 | CCGUUCUCUGCGGCCGCCACUCAAGGAGCUACAUAGCUCCUAGACAUGAGGAUCACCCAUGUCGCGAGGACCGGGUAGAUUCUCC | – | – | 49.5 nM | 33.2 nM

Row | Sequence | apparent Kd [1] | apparent Kd [2] | apparent Kd [3] | apparent Kd [4]
28 | CCUAUGCAGUCGGCCGCCACUGAUAAAAUUAUUUUUACCUCAGAAACAUGAGGAUCACCCAUGUACAGGACCGGGACUGUAUAGG | 18.1 nM | 38.5 nM | – | –
29 | CGAGUAAGAACAAUCGAAUAACGGUUUUCGCGAGGACCGGUACGGCCGCCACUCGUGUGAAAUAACACAUGAGGAUCACCCAUGU | – | – | 23.1 nM | 20 nM
30 | CGAUUUAAGACGGCCGCCACUAUUAAGUAACAAAAUAAACAUGAGGAUCACCCAUGUACAUGGGAUAGGACCGGGUCCAAUAUCG | – | – | 57.2 nM | 28.4 nM
31 | CGCCACUCGAGUGAUCCUCACGAGUGGCUACGAGGACCGGUACGGCCGCCACUCGAAUUAACAUGAGGAUCACCCAUGUAAUCCA | – | – | 86.3 nM | 62.5 nM
32 | CUACAUUUGUAGAAACCGGUCAACAAUAUUCGAGGACCGGUACGGCCGCCACUCGUAUAAUUUAAUACAUGAGGAUCACCCAUGU | – | – | 14.8 nM | 15.9 nM
33 | CUAUUUAUAGCGGCCGCCACUUACUCAUGAGGUAACAACAUGAGGAUCACCCAUGUUUGAGGAUCAAGGACCGGGCUAUGGAUAG | – | – | 26 nM | 20.1 nM
34 | CUCCCGUGGUCGGCCGCCACUGGAGGCCUCGCGCGACAUGAGGAUCACCCAUGUUGGCCCGGCUUCAGGACCGGGAUCGCGUGAG | – | – | 12.4 nM | 11.4 nM
35 | CUUGGCUGUGCGGCCGCCACUGGCUCAUCCUGCAUUACAUGAGGAUCACCCAUGUUGCGGCCUCCCAGGACCGGGCAUAGCCUGA | – | – | 253 nM | 139 nM
36 | GAGUAGAGGACGGCCGCCACUGAACAUGAGGAUCACCCAUGUCGUGAUCCGUUACCUAGGGUAGAUAGGACCGGGUCAUGUACUC | 42.6 nM | 42.5 nM | – | –
37 | GAUAUAUACUCGGCCGCCACUGAGAGAGUCAUGUAAACAUGAGGAUCACCCAUGUAAUAUAUAUACAGGACCGGGAGUAUAUUAA | 14.8 nM | 14.2 nM | – | –
38 | GCAUCCUAGUCGGCCGCCACUGCAUGUAGUUUUGCUACAUGGAAACAUGAGGAUCACCCAUGUAGCAGGACCGGGACUAGGAUGC | – | – | 27.5 nM | 11.5 nM
39 | GCCGCUGCCGCGGUGUGUGUGGGUGGGUGACGAGGACCGGUACGGCCGCCACUCGCGAUCGCACAUGAGGAUCACCCAUGUGUAA | 15 nM | 21.8 nM | – | –
40 | GCGGACAUGAGGAUCACCCAUGUAAAUCCUCGAGGACCGGUACGGCCGCCACUCGAACGAGUGGCACGCGAGUGCGCACUCGCGU | – | – | 24.7 nM | 25.4 nM
41 | GCUACAUGAGGAUCACCCAUGUAUGCGAGCCGAGGACCGGUACGGCCGCCACUCGCUUAACAUGAGGAUCACCCAUGUUGCUCGC | – | – | 24 nM | 14.8 nM
42 | GGACUCGUCACGGCCGCCACUGCGGUGGUGUGACAUGAGGAUCACCCAUGUUGUCAUGCGGCCCUUAGGACCGGGUGUCGCGUCC | 63.1 nM | 67.1 nM | – | –
43 | GGAUUCGGCACGGCCGCCACUGCGGUGGUGUGACAUGAGGAUCACCCAUGUUGUCAUGCGGCCCUUAGGACCGGGUGGCGUUUCC | 49.7 nM | 63.7 nM | – | –
44 | GGCCAUGGAAACAUGGCGGCGGCAUAUGCGCGAGGACCGGUACGGCCGCCACUCGGGCAACAUGAGGAUCACCCAUGUUCCUCAU | 211 nM | 454 nM | – | –
45 | GGCUUCAACUCGGCCGCCACUGGUGAUCCUCAUGUACAUGAGGAUCACCCAUGUACAUGAGACUACAGGACCGGGAGAUCAGCAA | – | – | 8.34 nM | 7.7 nM
46 | GGGUACAUCACGGCCGCCACUCAUGUAAAUACAUGAGGAUCACCCAUGUCGAUGGAGACAUCGGAGAGGACCGGGUGAUGUACCG | – | – | 338 nM | 272 nM
47 | GUAGCGACGACGGCCGCCACUCACACGAGAGGGUAGACCAACCUUCACAUGAGGAUCACCCAUGUGAGGACCGGGUUGUCGGUAC | 24 nM | 171 nM | – | –
48 | GUGCUGGUAUCGGCCGCCACUGUAACAUGACAUCCCAGGGCCGACAUGAGGAUCACCCAUGUUAACAGGACCGGGAUAUCAACGA | 14.2 nM | 25.4 nM | – | –
49 | GUUGAGACCUCGGCCGCCACUCGCCAUGAGGAUCUCCCAUGUAACAUGAGGAUCACCCAUGUACUGAGGACCGGGAGGUCCUUGU | – | – | 12.4 nM | 21.6 nM
50 | UACAUGAGGAUCACCCAUGUAUAACCGGUACGAGGACCGGUACGGCCGCCACUCGAAACAUGAGGAUCACCCAUGUGCUACUAUU | – | – | 34.5 nM | 35.6 nM
51 | UACCCAUGAGUUGGAAAAGCUCAUGGGUAUCGAGGACCGGUACGGCCGCCACUCGGCUGUACAUGAGGAUCACCCAUGUCAGGGU | – | – | 432 nM | 585 nM
52 | UAUAUAUAUCACGAACUGUGGUGUAUGUCUCGAGGACCGGUACGGCCGCCACUCGCGCGGCCUCACAUGAGGAUCACCCAUGUUG | 44.6 nM | 46 nM | – | –
53 | UAUCGUCAGACGGCCGCCACUAGAACAUGAGGAUCACCCAUGUAAGUGGCUGGUUCAUGGGUGUCUAGGACCGGGUCUGACGAAU | 17.2 nM | 37.2 nM | – | –

— the EternaBench riboswitch data
